The target of assay [1] is Sodium- and chloride-dependent betaine transporter (Homo sapiens, UniProt P48065, S345A). The experiment in a line: Inhibition of human BGT1 S345A mutant expressed in tsA201 cells assessed as reduction in [3H]GABA uptake after 3 mins by scintillation counting method. It counts as cell-based. Put shortly:
(§1)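 Site-directed mutant transporters transiently transfected (PolyFect) into tsA201 cells, plated and used about 24 h later. Cells were washed with HBSS containing 20 mM HEPES, 1 mM CaCl2 and 1 mM MgCl2, pH 7.4. IC50 was taken from variable-slope sigmoidal fits. Triplicates, at least three independent experiments.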

Assay [2] concerns the target Sodium- and chloride-dependent betaine transporter (Homo sapiens, UniProt P48065, H312N). Nature of the assay: Inhibition of human BGT1 H312N mutant expressed in tsA201 cells assessed as reduction in [3H]GABA uptake after 3 mins by scintillation counting method. The class given is cell-based. Put shortly:
as §1

Another assay deals with T1, GABA transporter 2 (Mus musculus, UniProt P31651).
T1 sequence (P31651 whole entry): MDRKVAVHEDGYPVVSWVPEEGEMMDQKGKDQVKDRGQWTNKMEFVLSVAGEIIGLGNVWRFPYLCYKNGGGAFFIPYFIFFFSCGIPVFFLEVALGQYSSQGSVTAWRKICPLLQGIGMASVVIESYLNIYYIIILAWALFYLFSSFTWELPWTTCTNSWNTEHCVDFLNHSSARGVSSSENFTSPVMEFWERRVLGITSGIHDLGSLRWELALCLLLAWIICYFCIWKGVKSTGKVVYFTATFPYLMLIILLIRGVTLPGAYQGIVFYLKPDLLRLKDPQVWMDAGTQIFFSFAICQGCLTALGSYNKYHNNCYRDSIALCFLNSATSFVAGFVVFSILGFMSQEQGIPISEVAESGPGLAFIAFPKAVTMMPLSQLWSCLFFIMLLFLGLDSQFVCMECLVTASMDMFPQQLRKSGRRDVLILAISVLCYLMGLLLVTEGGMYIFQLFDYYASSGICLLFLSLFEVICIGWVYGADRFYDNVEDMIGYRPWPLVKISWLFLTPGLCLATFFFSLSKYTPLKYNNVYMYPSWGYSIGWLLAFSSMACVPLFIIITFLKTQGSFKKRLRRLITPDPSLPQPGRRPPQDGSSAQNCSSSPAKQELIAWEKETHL
The experiment in a line: Inhibition of mouse BGT1 expressed in HEK293 cells assessed as reduction in [3H]GABA uptake after 3 mins by scintillation counting method. As to conditions: read-out: IC50. The class given is cell-based. The method, boiled down:
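HEK293 lines stably expressing a single mouse GAT subtype, kept under blasticidin-S (5 µg/mL) selection. Cells were assayed about 24 h after plating with 30 nM [3H]GABA plus varying compound concentrations for 3 min at 37 °C in HBSS buffered with 20 mM HEPES (1 mM CaCl2, 1 mM MgCl2, pH 7.4). Cells were washed ice-cold and radioactivity counted. IC50 came from sigmoidal variable-slope fits.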

For assay [3], the target named is Sodium- and chloride-dependent betaine transporter (Homo sapiens, UniProt P48065, Q346Y). The experiment in a line: Inhibition of human BGT1 Q346Y mutant expressed in tsA201 cells assessed as reduction in [3H]GABA uptake after 3 mins by scintillation counting method. The class given is cell-based. Put shortly: as §1
Assay [4] concerns the target Sodium- and chloride-dependent betaine transporter (Homo sapiens, UniProt P48065, Q378P). Nature of the assay: Inhibition of human BGT1 Q378P mutant expressed in tsA201 cells assessed as reduction in [3H]GABA uptake after 3 mins by scintillation counting method. It counts as cell-based. Put shortly:
as §1

The target of assay [5] is Sodium- and chloride-dependent betaine transporter (Homo sapiens, UniProt P48065, A328G). Nature of the assay: Inhibition of human BGT1 A328G mutant expressed in tsA201 cells assessed as reduction in [3H]GABA uptake after 3 mins by scintillation counting method. The class given is cell-based. The method, boiled down: as §1
Assay [6] has as its target Sodium- and chloride-dependent betaine transporter (Homo sapiens, UniProt P48065, I386M). The experiment in a line: Inhibition of human BGT1 I386M mutant expressed in tsA201 cells assessed as reduction in [3H]GABA uptake after 3 mins by scintillation counting method. The class given is cell-based. The method, boiled down:
as §1

Assay [7] has as its target 5-hydroxytryptamine receptor 1D (Homo sapiens) (UniProt P28221). The experiment in a line: Displacement of [3H]GR125743 from human 5-HT1D receptor expressed in HEKT cell membranes at 10 uM after 90 mins by scintillation counting method.
Assay [8] deals with Sodium- and chloride-dependent betaine transporter (Homo sapiens, UniProt P48065, F324C). The experiment in a line: Inhibition of human BGT1 F324C mutant expressed in tsA201 cells assessed as reduction in [3H]GABA uptake after 3 mins by scintillation counting method. It counts as cell-based. Put shortly:
as §1

Assay [9] has as its target Sodium- and chloride-dependent betaine transporter (Homo sapiens, UniProt P48065, F367Y). Nature of the assay: Inhibition of human BGT1 F367Y mutant expressed in tsA201 cells assessed as reduction in [3H]GABA uptake after 3 mins by scintillation counting method. The class given is cell-based. Put shortly:
as §1

Assay [10] addresses Sodium- and chloride-dependent betaine transporter (Homo sapiens, UniProt P48065). The experiment in a line: Inhibition of human BGT1/human GAT3 chimera C expresses in tsA201 cells assessed as reduction in [3H]GABA uptake after 3 mins by scintillation counting method. It counts as cell-based. The method, boiled down:
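BGT1/GAT3 chimeric constructs transiently expressed in tsA201 cells. After about 24 h, cells were washed in HEPES-buffered HBSS (1 mM CaCl2, 1 mM MgCl2, pH 7.4). IC50 came from variable-slope sigmoidal regression. Triplicates, at least two independent experiments.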

Assay [11] addresses Alpha-2C adrenergic receptor (Homo sapiens) (UniProt P18825). The experiment in a line: Displacement of [3H]rauwolscine from human alpha-2C adrenergic receptor expressed in MDCK cell membranes at 10 uM after 90 mins by scintillation counting method.
The target in assay [12] is Sodium- and chloride-dependent betaine transporter (Homo sapiens, UniProt P48065, I340V). The experiment in a line: Inhibition of human BGT1 I340V mutant expressed in tsA201 cells assessed as reduction in [3H]GABA uptake after 3 mins by scintillation counting method. It counts as cell-based. Put shortly:
as §1

The target in assay [13] is Sodium- and chloride-dependent betaine transporter (Homo sapiens, UniProt P48065, C382T). Nature of the assay: Inhibition of human BGT1 C382T mutant expressed in tsA201 cells assessed as reduction in [3H]GABA uptake after 3 mins by scintillation counting method. It counts as cell-based. Put shortly:
as §1

The target in assay [14] is Sodium- and chloride-dependent betaine transporter (Homo sapiens, UniProt P48065, K317R). Nature of the assay: Inhibition of human BGT1 K317R mutant expressed in tsA201 cells assessed as reduction in [3H]GABA uptake after 3 mins by scintillation counting method. The class given is cell-based. Put shortly: as §1
For assay [15], the target named is Sodium- and chloride-dependent betaine transporter (Homo sapiens, UniProt P48065, F295Y). The experiment in a line: Inhibition of human BGT1 F295Y mutant expressed in tsA201 cells assessed as reduction in [3H]GABA uptake after 3 mins by scintillation counting method. The class given is cell-based. Put shortly: as §1
Assay [16] has as its target Sodium- and chloride-dependent betaine transporter (Homo sapiens, UniProt P48065, A321M). Nature of the assay: Inhibition of human BGT1 A321M mutant expressed in tsA201 cells assessed as reduction in [3H]GABA uptake after 3 mins by scintillation counting method. It counts as cell-based. The method, boiled down:
as §1

Activity calls are given as the source filed them. The rule behind the calls is not given here.

This is an account of results in ChEMBL document CHEMBL4028872, “Structure-Activity Relationship, Pharmacological Characterization, and Molecular Modeling of Noncompetitive Inhibitors of the Betaine/γ-Aminobutyric Acid Transporter 1 (BGT1)” (J Med Chem, 2017).

Sodium- and chloride-dependent betaine transporter (Homo sapiens, UniProt P48065, F367Y), sequence (P48065 whole entry F367Y): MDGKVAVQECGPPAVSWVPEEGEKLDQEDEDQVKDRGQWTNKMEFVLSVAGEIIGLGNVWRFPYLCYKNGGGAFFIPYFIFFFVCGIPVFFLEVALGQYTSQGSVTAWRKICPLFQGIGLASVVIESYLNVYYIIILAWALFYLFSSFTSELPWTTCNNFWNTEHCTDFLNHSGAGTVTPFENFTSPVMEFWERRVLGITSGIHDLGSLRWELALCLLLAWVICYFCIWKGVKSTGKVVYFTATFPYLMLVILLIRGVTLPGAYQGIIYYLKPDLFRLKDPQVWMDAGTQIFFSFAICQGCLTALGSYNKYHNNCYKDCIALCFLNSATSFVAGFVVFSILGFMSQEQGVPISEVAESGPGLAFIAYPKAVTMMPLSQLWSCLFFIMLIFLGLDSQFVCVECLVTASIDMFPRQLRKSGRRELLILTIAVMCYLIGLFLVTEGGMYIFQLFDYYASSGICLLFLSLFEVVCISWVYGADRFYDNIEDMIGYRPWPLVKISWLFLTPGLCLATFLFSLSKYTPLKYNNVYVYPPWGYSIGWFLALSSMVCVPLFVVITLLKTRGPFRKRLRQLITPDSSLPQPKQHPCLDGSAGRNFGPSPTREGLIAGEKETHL
Sodium- and chloride-dependent betaine transporter (Homo sapiens, UniProt P48065, I340V), sequence (P48065 whole entry I340V): as the sequence (P48065 whole entry F367Y) above, with I340V, Y367F counted along it
Sodium- and chloride-dependent betaine transporter (Homo sapiens, UniProt P48065), sequence (P48065 whole entry, looked up): as the sequence (P48065 whole entry F367Y) above, with Y367F counted along it
Sodium- and chloride-dependent betaine transporter (Homo sapiens, UniProt P48065, F295Y), sequence (P48065 whole entry F295Y): as the sequence (P48065 whole entry F367Y) above, with F295Y, Y367F counted along it
Sodium- and chloride-dependent betaine transporter (Homo sapiens, UniProt P48065, S345A), sequence (P48065 whole entry S345A): as the sequence (P48065 whole entry F367Y) above, with S345A, Y367F counted along it
Sodium- and chloride-dependent betaine transporter (Homo sapiens, UniProt P48065, C382T), sequence (P48065 whole entry C382T): as the sequence (P48065 whole entry F367Y) above, with Y367F, C382T counted along it
Sodium- and chloride-dependent betaine transporter (Homo sapiens, UniProt P48065, Q378P), sequence (P48065 whole entry Q378P): as the sequence (P48065 whole entry F367Y) above, with Y367F, Q378P counted along it
Sodium- and chloride-dependent betaine transporter (Homo sapiens, UniProt P48065, F324C), sequence (P48065 whole entry F324C): as the sequence (P48065 whole entry F367Y) above, with F324C, Y367F counted along it
Sodium- and chloride-dependent betaine transporter (Homo sapiens, UniProt P48065, I386M), sequence (P48065 whole entry I386M): as the sequence (P48065 whole entry F367Y) above, with Y367F, I386M counted along it
Sodium- and chloride-dependent betaine transporter (Homo sapiens, UniProt P48065, A321M), sequence (P48065 whole entry A321M): as the sequence (P48065 whole entry F367Y) above, with A321M, Y367F counted along it
Sodium- and chloride-dependent betaine transporter (Homo sapiens, UniProt P48065, A328G), sequence (P48065 whole entry A328G): as the sequence (P48065 whole entry F367Y) above, with A328G, Y367F counted along it
Sodium- and chloride-dependent betaine transporter (Homo sapiens, UniProt P48065, K317R), sequence (P48065 whole entry K317R): as the sequence (P48065 whole entry F367Y) above, with K317R, Y367F counted along it
Alpha-2C adrenergic receptor (Homo sapiens), sequence (P18825 whole entry): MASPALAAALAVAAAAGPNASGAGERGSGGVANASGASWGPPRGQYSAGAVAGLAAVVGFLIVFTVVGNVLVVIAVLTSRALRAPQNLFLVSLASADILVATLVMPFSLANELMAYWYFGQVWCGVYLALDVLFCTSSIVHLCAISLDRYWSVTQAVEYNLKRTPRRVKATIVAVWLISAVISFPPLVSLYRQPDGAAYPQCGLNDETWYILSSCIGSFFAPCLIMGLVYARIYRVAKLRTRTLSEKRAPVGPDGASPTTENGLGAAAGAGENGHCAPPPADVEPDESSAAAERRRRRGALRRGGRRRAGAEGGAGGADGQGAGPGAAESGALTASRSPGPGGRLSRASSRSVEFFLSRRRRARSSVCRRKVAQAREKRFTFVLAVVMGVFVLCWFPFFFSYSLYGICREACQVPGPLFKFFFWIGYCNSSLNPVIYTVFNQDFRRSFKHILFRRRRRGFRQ
5-hydroxytryptamine receptor 1D (Homo sapiens), sequence (P28221 whole entry): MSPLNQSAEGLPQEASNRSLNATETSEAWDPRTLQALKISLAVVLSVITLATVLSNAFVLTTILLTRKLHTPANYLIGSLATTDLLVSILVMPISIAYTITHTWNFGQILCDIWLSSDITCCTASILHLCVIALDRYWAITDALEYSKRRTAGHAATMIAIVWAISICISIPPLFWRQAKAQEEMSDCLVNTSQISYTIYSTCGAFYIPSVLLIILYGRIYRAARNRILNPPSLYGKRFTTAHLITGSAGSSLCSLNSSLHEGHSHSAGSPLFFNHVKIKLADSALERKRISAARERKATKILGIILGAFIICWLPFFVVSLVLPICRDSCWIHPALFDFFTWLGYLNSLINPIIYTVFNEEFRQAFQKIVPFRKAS
Sodium- and chloride-dependent betaine transporter (Homo sapiens, UniProt P48065, H312N), sequence (P48065 whole entry H312N): as the sequence (P48065 whole entry F367Y) above, with H312N, Y367F counted along it
Sodium- and chloride-dependent betaine transporter (Homo sapiens, UniProt P48065, Q346Y), sequence (P48065 whole entry Q346Y): as the sequence (P48065 whole entry F367Y) above, with Q346Y, Y367F counted along it

`O=C(NC1CCN(Cc2ccccc2)CC1)c1ccc(Cl)cc1Cl`: the IC50 came out at 21 µM in assay [1]; 8 µM in assay [2]; 32 µM at GABA transporter 2; 14 µM in assay [3]; 14 µM in assay [4]; 7 µM in [5]. The IC50 in [6] was 7 µM; in [8], 6 µM; in [9] (read-out: IC50), 5 µM; in assay [9] (read-out: pIC50 (converted)) it was 6.03 µM; in assay [10], 58 µM; in assay [12] (read-out: IC50), 8 µM. Further, the IC50 in assay [12] (read-out: pIC50 (converted)) is 5.89 µM; in assay [13], 15 µM; in assay [14], 13 µM; in [15] (read-out: IC50) it was 5 µM; in assay [15] (read-out: pIC50 (converted)), 4.07 µM; in assay [16], 5 µM. The inhibition result in assay [7] and in assay [11] was “Active” in each case. Also, in assay [10], the negative-log IC50 (pIC50) worked out at 4.6.
For `O=C(NC1CCN(Cc2ccccc2)CC1)c1ccc(Cl)nc1Cl`, the IC50 on GABA transporter 2 worked out at 37 µM.
